Source: PubChem BioAssay
Activity calls are given as the source filed them.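 Rule for the calls, unless noted: active = fluorescence slope higher than the sample average by over 3 SD (cut at about -0.22 in these data, passing the limit was not always enough); inactive = the rest.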

Experiments:
[1] = inhibitors of TNFa-induced NFkB p65 translocation, primary screen, imaging, HUVEC, MLSMR starter and 10KST1 sets (AID 438;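 active = inhibition above 20% together with a positive visual image hit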;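 note: compound added about 3h40 before a 20 min TNFalpha stimulation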;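 for inhibition: signal is the nuclear over cytoplasmic p65 intensity ratio per well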); conditions: HUVEC TNFa-induced p65 nuclear translocation; cell count: measured here: nuclei count (cytotoxicity indicator), at 2.08 µM; inhibition: at 2 µM, stronger effect = higher value, 0% TNFa-plus-vehicle, 100% no-TNFa wells
[2] = inhibitors of E-selectin induction by TNFa, primary screen, imaging, HUVEC, immunofluorescence, MLSMR starter and 10KST1 sets (AID 487;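 active = visually confirmed hit in the image check and inhibition above 20%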;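 for inhibition: signal is fraction of cell area covered by stained E-selectin grains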;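 for nuclei count: 100% = median nuclei count of all wells on the same plate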); conditions: HUVEC TNFalpha-induced E-selectin immunofluorescence imaging, at 2 µM; inhibition: stronger effect = higher value; nuclei count: measured here: cell number, toxicity
[3] = DUSP6 inhibitors restoring Erk phosphorylation by chemical complementation, primary imaging in DUSP6-transfected HeLa (AID 609;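 active = compounds giving at least 50% inhibition in the cell-based MKP-3 phosphatase rescue imaging test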;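 for inhibition: phospho-Erk level distribution per well compared with pooled transfected vehicle control wells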); conditions: HeLa MKP-3 transfected, phospho-Erk imaging KS statistic, at 10 µM, cells stimulated with TPA for 15 min
[4] = target: Dual specificity protein phosphatase 6 (Homo sapiens) (UniProt Q16828); assay: as above; conditions: HeLa MKP-3 transfected, phospho-Erk imaging KS statistic; at 10 µM; stronger effect = higher value; cells stimulated with TPA for 15 min
Chain of Dual specificity protein phosphatase 6 (Homo sapiens) (Q16828 whole entry, looked up): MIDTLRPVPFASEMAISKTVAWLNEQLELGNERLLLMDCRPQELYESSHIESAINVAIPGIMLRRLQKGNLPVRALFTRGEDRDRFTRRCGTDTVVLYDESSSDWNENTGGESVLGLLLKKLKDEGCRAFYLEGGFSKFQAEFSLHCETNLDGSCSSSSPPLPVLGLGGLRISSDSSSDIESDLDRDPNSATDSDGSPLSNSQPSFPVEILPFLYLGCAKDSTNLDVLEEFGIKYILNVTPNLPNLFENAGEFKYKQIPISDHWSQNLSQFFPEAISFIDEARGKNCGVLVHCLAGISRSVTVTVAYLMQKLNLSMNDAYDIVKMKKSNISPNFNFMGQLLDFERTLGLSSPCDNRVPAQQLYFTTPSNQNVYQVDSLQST

[5] = target: Voltage-gated potassium channel subunit beta-2 (Rattus norvegicus) (UniProt P62483); assay: KvBeta enzyme negative modulators, primary screen, biochemical, NADPH fluorescence (AID 622); conditions: recombinant KvBeta, 4-cyanobenzaldehyde reduction, at 10 µM, stronger effect = higher value;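 note: slope of raw intensity against log time taken from 70 to 1610 s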
Chain of Voltage-gated potassium channel subunit beta-2 (Rattus norvegicus) (P62483 whole entry, looked up): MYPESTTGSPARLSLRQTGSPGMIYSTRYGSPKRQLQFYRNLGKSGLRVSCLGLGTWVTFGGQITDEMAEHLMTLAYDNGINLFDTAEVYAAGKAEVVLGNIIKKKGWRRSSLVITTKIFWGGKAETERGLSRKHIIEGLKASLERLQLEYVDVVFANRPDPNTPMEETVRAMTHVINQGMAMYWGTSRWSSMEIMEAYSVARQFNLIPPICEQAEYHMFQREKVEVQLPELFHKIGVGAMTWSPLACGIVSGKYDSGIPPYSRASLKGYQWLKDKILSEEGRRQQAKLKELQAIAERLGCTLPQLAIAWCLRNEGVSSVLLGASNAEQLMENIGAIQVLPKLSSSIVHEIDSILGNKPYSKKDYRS

[6] = target: Voltage-gated potassium channel subunit beta-2 (Rattus norvegicus) (UniProt P62483); assay: KvBeta positive modulators, primary screen, biochemical, NADPH fluorescence (AID 623;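 active = NADPH fluorescence slope more negative than the mean of all samples by about 3 SD, 99.7% confidence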;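 note: fluorescence intensity change per second fitted from 20 to 320 s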); conditions: Recombinant KvBeta, NADPH fluorescence decrease slope, 10 min; at 10 µM; stronger effect = lower value
[7] = target: Muscarinic acetylcholine receptor M4 (Homo sapiens) (UniProt P08173); assay: compounds altering M4/GIRK thallium flux, either direction, primary screen, M4 allosteric agonist project, cell-based, HEK293 M4/GIRK, BTC-AM (AID 625;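 active = fluorescence slope after compound addition differing from the mean of all tested samples at 99.7% confidence, mostly higher but some lower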;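 note: thallium influx through GIRK channels coupled to M4 in HEK293 cells with BTC-AM dye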); conditions: at 10 µM, actives lie on both sides
Chain of Muscarinic acetylcholine receptor M4 (Homo sapiens) (P08173 whole entry, looked up): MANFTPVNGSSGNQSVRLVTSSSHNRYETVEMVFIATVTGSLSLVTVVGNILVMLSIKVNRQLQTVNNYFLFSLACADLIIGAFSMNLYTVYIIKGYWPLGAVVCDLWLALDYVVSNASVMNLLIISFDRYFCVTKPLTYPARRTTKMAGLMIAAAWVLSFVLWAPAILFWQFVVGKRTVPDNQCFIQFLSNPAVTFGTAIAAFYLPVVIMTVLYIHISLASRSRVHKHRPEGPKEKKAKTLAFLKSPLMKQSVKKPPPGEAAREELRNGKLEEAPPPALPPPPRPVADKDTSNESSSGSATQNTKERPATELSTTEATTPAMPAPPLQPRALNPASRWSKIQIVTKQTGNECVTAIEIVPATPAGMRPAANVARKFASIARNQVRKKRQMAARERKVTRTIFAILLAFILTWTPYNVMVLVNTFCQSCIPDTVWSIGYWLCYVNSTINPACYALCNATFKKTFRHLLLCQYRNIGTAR
Procedure, shortened: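 assay system = HEK293 cells with M4 receptor and GIRK channels | medium = pH 7.3 thallium assay buffer | doses = 10 µM final, single point | timing = cells overnight at 37 °C, BTC-AM loading 1 h, reads 2 min total | signal = BTC-AM fluorescence, 1 Hz kinetic reads | read-out = post-addition slope, 15–24 s, of baseline-normalized fluorescence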

[8] = inhibitors of larval lipid processing in zebrafish, primary screen, whole organism, PED6 fluorescence, gall bladder and intestine (AID 686;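 active = a full or partial loss of lipid-probe fluorescence in the fish gall bladder, intestine or both, judged by eye; inactive = no fluorescence loss, or compound toxic to the fish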;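 note: larvae 5 to 7 days old with five fish per well; signal comes from phospholipase A2 cleavage of quenched PED6 carried via bile; overnight exposure to compound and PED6 before scoring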); conditions: Zebrafish larvae PED6 lipid processing, fluorescence scoring; screened at 20 µM (by protocol)
Procedure, shortened: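 Also added: quenched phospholipase substrate PED6, 100 nM final, ingested by larvae; System: zebrafish larvae, 5-7 d; Quantity: 5 larvae per well; Compound: 20 µM single dose; Schedule: overnight compound and PED6 incubation; Read-out: visual per-well fluorescence inhibition score; Measured by: By-eye fluorescence microscopy; Medium: E3.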

[9] = inhibitors of Chlamydomonas gravitaxis, primary screen, whole organism, Chlamydomonas reinhardtii, WT vs cilia-less mutant, absorbance, 96-well (AID 463189;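 active = inhibition at or above 50% relative to wild type and mutant plate controls; inactive = inhibition below 50%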;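 note: 0% = wild type cc124 cells in DMSO and 100% = ciliumless bld1 mutant cells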); conditions: OD600 absorbance, 2 days, at 10 µM, stronger effect = higher value
[10] = measured here: cell density z-score
[11] = measured here: nuclear c-Myc green intensity z-score
[12] = measured here: nuclear pErk red intensity z-score, stronger effect = higher value

SMILES	cell count [1]	inhibition [1]	inhibition [2]	nuclei count [2] [%]	z-score [3, 10]	z-score [3, 11]	z-score [3, 12]	inhibition [4]	fluorescence slope [5]	NADPH fluorescence slope [6]	fluorescence slope [7]	outcome [8]	inhibition [9]
COc1ccc(N2CCN(c3oc(COc4ccc(Cl)cc4)nc3C#N)CC2)cc1	374	-3.3% (inactive)	-61.3% (inactive)	106	1.12	0.417	0.177	2.71% (inactive)	-0.46 (inactive)	-7e-05 (inactive)	0.00414 (inactive)	inactive	-10.3% (inactive)
CCC(=O)Nc1ccc(-c2nnc(SCC(=O)NCC3CCCO3)n2C)cc1 (stereo unspecified)	656	-4.5% (inactive)	10.4% (inactive)	160	-0.113	1.6	0.412	-2.09% (inactive)	-0.5 (inactive)	-5.7e-05 (inactive)	0.0052 (inactive)	inactive	-4.35% (inactive)
CC1(C)Cc2c(c(-c3ccccc3Cl)[nH]c(=O)c2C#N)CO1	591	5.7% (inactive)	-106% (inactive)	134	0.999	-0.743	0.0604	11.9% (inactive)	-0.384 (inactive)	-2.7e-05 (inactive)	0.00508 (inactive)	inactive	20.5% (inactive)
COc1ccc(C(=O)CCN2CCCCCC2)cc1	387	-7.4% (inactive)	-32.1% (inactive)	148	-0.26	-0.113	-0.00775	5.42% (inactive)	-0.438 (inactive)	-0.000102 (inactive)	0.00485 (inactive)	inactive; toxic	-0.057% (inactive)
CC1(C)Cc2c(C#N)c(N3CCN(C(=O)c4ccco4)CC3)nc(Cc3ccccc3)c2CO1	541	-6.6% (inactive)	2.1% (inactive)	97.1	1.26	-0.345	-0.81	12.8% (inactive)	-0.499 (inactive)	4.3e-05 (inactive)	0.00414 (inactive)	inactive	16.1% (inactive)
Nc1nnnn1/N=C/c1ccco1	510	-4% (inactive)	-8.3% (inactive)	90.4	0.476	0.245	-0.718	11% (inactive)	-0.502 (inactive)	-4.9e-05 (inactive)	0.00713 (inactive)	inactive	-6.14% (inactive)
Cc1ccccc1N1C(=O)CC(Sc2nnc(-c3ccccc3)o2)C1=O (stereo unspecified)	482	-2.4% (inactive)	-29.2% (inactive)	177	-0.982	-1.28	2.47	5.95% (inactive)	-0.383 (inactive)	-3.3e-05 (inactive)	0.00539 (inactive)	inactive	57.7% (active)
CCC(NC(=O)Nc1ncccc1C)(C(F)(F)F)C(F)(F)F	612	5.3% (inactive)	-36.6% (inactive)	104	1.12	0.397	-1.61	20.2% (inactive)	-0.508 (inactive)	-1.7e-05 (inactive)	0.00598 (inactive)	inactive	35.4% (inactive)
Cc1ccc(N(CN2C(=O)C3CC=CCC3C2=O)C(=O)c2ccco2)cc1Cl (stereo unspecified)	419	-4.5% (inactive)	32.8% (inactive)	102	0.823	-0.172	0.302	-7.28% (inactive)	-0.453 (inactive)	-1.3e-05 (inactive)	0.00483 (inactive)	inactive	30.1% (inactive)
CCCSc1nnc(NC(=O)Nc2ccc(F)cc2)s1	660	-13.9% (inactive)	-24% (inactive)	182	0.28	-1.17	-0.511	20.2% (inactive)	-0.488 (inactive)	-6.8e-05 (inactive)	0.00807 (inactive)	inactive	6.75% (inactive)
COc1ccc(C(=O)OC(C)CN2CCN(C)CC2)cc1OC (stereo unspecified)	386	2.6% (inactive)	-35.7% (inactive)	154	-1.91	0.605	1.37	-11% (inactive)	-0.446 (inactive)	-9.4e-05 (inactive)	0.00501 (inactive)	inactive	21.4% (inactive)
Cn1c(CSc2ncn[nH]2)nc2ccccc21	537	-6.4% (inactive)	-75.5% (inactive)	122	-3.21	1.73	1.28	20.2% (inactive)	-0.49 (inactive)	-0.000116 (inactive)	0.00416 (inactive)	inactive	-14.5% (inactive)
c1ccc2c(c1)CCOC2CNCCCN1CCCCC1 (stereo unspecified)	701	-5.5% (inactive)	-141% (inactive)	172	-0.992	1.14	-0.201	1.98% (inactive)	-0.473 (inactive)	-6.5e-05 (inactive)	0.00496 (inactive)	inactive	-4.57% (inactive)
CC(C)CCNc1nc2c(cc1C#N)COC(C)(C)C2	536	-6.5% (inactive)	-22.1% (inactive)	143	1.89	-0.595	-1.16	22.1% (inactive)	-0.426 (inactive)	-5.9e-05 (inactive)	0.00455 (inactive)	inactive	-19.8% (inactive)
CCCCc1cc(=O)oc2c(CN3CCCC3)c(O)ccc12	600	-1.9% (inactive)	32.2% (inactive)	151	0.99	-0.992	-0.105	4.37% (inactive)	-0.0163 (inactive)	5.9e-06 (inactive)	0.00474 (inactive)	inactive	-2.81% (inactive)
CCOC(=O)CC(=O)CSc1nnc2sc3ccccc3n12	493	-14.5% (inactive)	27.3% (inactive)	174	0.311	0.752	-0.0836	3.97% (inactive)	-0.427 (inactive)	-3e-05 (inactive)	0.0062 (inactive)	inactive	6.97% (inactive)
C=CC[N+](C)(C)CCCNC(=O)/C=N/O	665	-3.3% (inactive)	-22.3% (inactive)	164	0.15	-0.161	-1.51	-9.53% (inactive)	-0.482 (inactive)	-4.6e-05 (inactive)	0.00537 (inactive)	inactive	-5.25% (inactive)
C=CCOc1ccc(/C(O)=C2/C(=O)C(=O)N(CCCN3CCOCC3)C2c2ccccc2)cc1 (stereo unspecified)	400	-4.5% (inactive)	-152% (inactive)	142	0.832	-1.64	0.377	7.73% (inactive)	-0.44 (inactive)	-0.000122 (inactive)	0.00439 (inactive)	inactive	3.35% (inactive)
O=c1[nH]cnc2c1cnn2Cc1ccccc1	509	-2.1% (inactive)	-58.3% (inactive)	145	0.233	-0.586	0.288	-3.97% (inactive)	-0.354 (inactive)	-5.1e-05 (inactive)	0.00657 (inactive)	inactive	-9.15% (inactive)
CCc1cc(=O)oc2cc(C)c(CN3CCCC(C)C3)c(O)c12 (stereo unspecified)	539	-7.1% (inactive)	-2.7% (inactive)	109	1.56	0.423	-0.74	12.7% (inactive)	-0.486 (inactive)	-2.8e-05 (inactive)	0.00473 (inactive)	inactive	-8.79% (inactive)
CCOC(=O)C(O)(C1C(=O)CC(C)(C)CC1=O)C(F)(F)F (stereo unspecified)	681	-12.6% (inactive)	-174% (inactive)	160	-0.979	0.326	3.57	-9.53% (inactive)	-0.44 (inactive)	-4.6e-05 (inactive)	0.00523 (inactive)	inactive	3.71% (inactive)
Cc1cc(=O)oc2cc(OCC(=O)NCc3cccnc3)ccc12	618	9% (inactive)	-1.6% (inactive)	105	-0.419	-0.48	0.0246	-3.95% (inactive)	-0.428 (inactive)	-5e-05 (inactive)	0.00447 (inactive)	inactive	-0.087% (inactive)
COc1ccccc1C(=O)NCC(=O)n1nc(C)cc1C	542	-13.5% (inactive)	-24% (inactive)	146	0.666	0.744	-0.112	19.8% (inactive)	-0.331 (inactive)	-5.1e-05 (inactive)	0.0067 (inactive)	inactive	-1.54% (inactive)
O=C(Oc1oc(-c2ccco2)nc1C=Nc1ccccc1)c1ccco1	504	15% (inactive)	-2% (inactive)	108	-2.44	1.67	-0.418	22.1% (inactive)	-0.504 (inactive)	-3.8e-05 (inactive)	0.0053 (inactive)	inactive	38.4% (inactive)
CC(NC(=O)NCc1cccnc1)(C(F)(F)F)C(F)(F)F	708	-13.6% (inactive)	-45% (inactive)	138	-0.926	1.23	1.47	-2.09% (inactive)	-0.446 (inactive)	-4.7e-05 (inactive)	0.00505 (inactive)	inactive	10.1% (inactive)
CSc1nc(C)c2c(c1C#N)CCCC2	507	-9.7% (inactive)	-266% (inactive)	148	-0.174	-0.19	-1.41	1.04% (inactive)	-0.455 (inactive)	-3.8e-05 (inactive)	0.00451 (inactive)	inactive	10.6% (inactive)
CCN(CC)CCN1C(=O)C(=O)/C(=C(/O)c2ccc(OC)cc2)C1c1ccco1 (stereo unspecified)	710	-1.4% (inactive)	4.1% (inactive)	163	0.167	0.629	0.173	-7.67% (inactive)	-0.496 (inactive)	-6.6e-05 (inactive)	0.00632 (inactive)	inactive	5.19% (inactive)
